What is called IC50 is the concentration that inhibits the measured activity by half. Read a high IC50 as weaker potency in that assay.

Calls of active or inactive are those of the source. The calls are words filed in the database; no cut-off is given here.

The target in experiment [1] is DNA polymerase I, thermostable (Thermus aquaticus) (UniProt P19821). The experiment in a line: Inhibitory activity against taq polymerase at 10 uM; No inhibition.
The subject of experiment [2] is CH1. The experiment in a line: Cytotoxicity measured in human ovarian cell line CH1 using sulforhodamine B (SRB) assay. In kind it is functional, cell-based. The method in brief: (§1)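 SRB growth-inhibition assay in human ovarian carcinoma cells: 3000–6000 cells/well attached overnight, then salts (dissolved at 500 μM in water) added in quadruplicate at final 0.05, 0.25, 1, 5 and 25 μM. After 96 h, cells fixed with ice-cold 10% TCA and stained with 0.4% SRB. Mean A540 expressed as % of untreated control; IC50 = concentration giving 50% growth inhibition.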

The target in experiment [3] is DNA polymerase I, thermostable (Thermus aquaticus) (UniProt P19821). The experiment in a line: Inhibitory activity against taq polymerase at 50 uM; No inhibition.
Experiment [4] concerns SK-OV-3. Nature of the experiment: Cytotoxicity measured in human ovarian cell line SKOV-3 using sulforhodamine B (SRB) assay. In kind it is functional, cell-based. The method in brief: as §1
Experiment [5] has as its target Telomerase reverse transcriptase (Homo sapiens, UniProt O14746). Nature of the experiment: Inhibitory activity against telomerase. The procedure, abridged: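 Modified TRAP with extract from exponentially growing A2780 ovarian carcinoma cells. Telomerase then inactivated at 80 °C for 5 min, CX primer and Taq added, 31 PCR cycles. Products analysed by denaturing PAGE with phosphorimaging/autoradiography, or by filter scintillation counting.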

Experiment [6] addresses DNA polymerase I, thermostable (Thermus aquaticus) (UniProt P19821). The experiment in a line: Inhibitory activity against taq polymerase at 20 uM; No inhibition.
The test system of experiment [7] is A2780. The experiment in a line: Cytotoxicity measured in human ovarian cell line A2780 using sulforhodamine B (SRB) assay. In kind it is functional, cell-based. The procedure, abridged: as §1
For orientation: The SRB assay estimates cell density from bound dye.

Experiment [8] deals with DNA polymerase I, thermostable (Thermus aquaticus) (UniProt P19821). The experiment in a line: Inhibitory activity against taq polymerase at 50 uM; Slight.

Chain of Telomerase reverse transcriptase (O14746 whole entry): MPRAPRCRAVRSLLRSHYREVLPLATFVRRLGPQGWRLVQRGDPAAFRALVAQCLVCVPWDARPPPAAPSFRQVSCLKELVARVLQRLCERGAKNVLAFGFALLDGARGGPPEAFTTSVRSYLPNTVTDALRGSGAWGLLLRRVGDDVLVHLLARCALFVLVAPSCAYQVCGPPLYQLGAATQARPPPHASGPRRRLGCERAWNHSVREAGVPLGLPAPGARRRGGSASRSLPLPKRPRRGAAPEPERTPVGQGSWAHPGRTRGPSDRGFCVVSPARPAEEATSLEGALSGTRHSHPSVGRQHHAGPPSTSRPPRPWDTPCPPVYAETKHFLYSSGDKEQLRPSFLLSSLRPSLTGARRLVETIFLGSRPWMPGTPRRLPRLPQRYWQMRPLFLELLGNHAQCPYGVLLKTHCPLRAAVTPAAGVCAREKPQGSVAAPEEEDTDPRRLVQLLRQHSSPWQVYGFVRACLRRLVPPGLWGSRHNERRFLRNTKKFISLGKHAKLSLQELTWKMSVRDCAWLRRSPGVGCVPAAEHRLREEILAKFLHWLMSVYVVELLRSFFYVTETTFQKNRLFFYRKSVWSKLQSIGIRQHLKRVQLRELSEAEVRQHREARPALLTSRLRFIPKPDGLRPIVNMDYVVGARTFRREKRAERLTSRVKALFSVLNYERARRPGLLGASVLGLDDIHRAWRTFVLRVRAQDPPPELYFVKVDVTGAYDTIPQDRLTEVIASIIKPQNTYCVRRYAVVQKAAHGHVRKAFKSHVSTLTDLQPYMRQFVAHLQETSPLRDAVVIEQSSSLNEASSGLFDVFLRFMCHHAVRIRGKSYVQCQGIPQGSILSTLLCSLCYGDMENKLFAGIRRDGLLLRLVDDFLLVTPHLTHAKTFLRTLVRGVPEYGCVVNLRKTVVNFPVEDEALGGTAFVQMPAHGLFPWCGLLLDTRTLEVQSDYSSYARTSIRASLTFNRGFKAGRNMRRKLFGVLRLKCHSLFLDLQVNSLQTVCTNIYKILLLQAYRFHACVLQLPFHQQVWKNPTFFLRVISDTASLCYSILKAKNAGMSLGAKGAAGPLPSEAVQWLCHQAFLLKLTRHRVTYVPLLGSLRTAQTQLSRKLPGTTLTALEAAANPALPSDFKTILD
Chain of DNA polymerase I, thermostable (Thermus aquaticus) (P19821 whole entry): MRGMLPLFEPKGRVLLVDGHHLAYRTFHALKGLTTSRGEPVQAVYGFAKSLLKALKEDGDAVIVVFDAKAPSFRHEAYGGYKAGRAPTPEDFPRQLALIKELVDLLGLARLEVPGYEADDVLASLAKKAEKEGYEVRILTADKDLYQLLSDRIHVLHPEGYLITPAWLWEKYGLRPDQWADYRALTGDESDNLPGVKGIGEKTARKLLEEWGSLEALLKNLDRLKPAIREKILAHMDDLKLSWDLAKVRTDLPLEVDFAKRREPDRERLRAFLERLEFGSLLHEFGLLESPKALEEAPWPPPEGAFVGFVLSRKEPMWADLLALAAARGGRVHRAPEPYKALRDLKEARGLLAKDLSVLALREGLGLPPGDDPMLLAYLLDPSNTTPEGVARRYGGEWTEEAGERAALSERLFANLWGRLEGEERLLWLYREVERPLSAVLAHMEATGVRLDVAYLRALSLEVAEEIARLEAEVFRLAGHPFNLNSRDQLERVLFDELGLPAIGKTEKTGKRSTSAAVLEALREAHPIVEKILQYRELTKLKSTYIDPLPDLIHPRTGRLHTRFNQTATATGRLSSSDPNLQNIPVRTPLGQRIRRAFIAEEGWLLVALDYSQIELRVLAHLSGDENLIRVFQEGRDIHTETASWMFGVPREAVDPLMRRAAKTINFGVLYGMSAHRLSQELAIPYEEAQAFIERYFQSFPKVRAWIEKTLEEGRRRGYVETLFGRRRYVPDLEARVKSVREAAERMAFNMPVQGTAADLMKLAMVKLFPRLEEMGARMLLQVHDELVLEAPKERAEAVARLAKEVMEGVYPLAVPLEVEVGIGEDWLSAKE

For the molecule `O=C(CCN1CCC(O)CC1)Nc1ccc2c(c1)C(=O)c1cc(NC(=O)CCN3CCC(O)CC3)ccc1-2`, the inhibition entry in experiment [1], in experiment [3] and in experiment [6] was “inactive” each time. Besides, the half-maximal inhibitory concentration (IC50) is above 25 µM in experiment [2], above 25 µM in experiment [4], 18.5 µM in experiment [5] and above 25 µM in experiment [7].

For the molecule `O=C(CCN1CCCCC1)Nc1ccc2c(c1)C(=O)c1cc(NC(=O)CCN3CCCCC3)ccc1-2`, the inhibition result in experiment [1], in experiment [3] and in experiment [6] was “inactive” throughout. Moreover, the IC50 in experiment [2] was determined as 7.6 µM; in experiment [4], 11 µM; in experiment [5], 9 µM; in experiment [7], 11 µM.

Consider `C[N+]1(CCC(=O)Nc2ccc3c(c2)C(=O)c2cc(NC(=O)CC[N+]4(C)CCCCC4)ccc2-3)CCCCC1`, for which the inhibition result in experiment [1], in experiment [3] and in experiment [6] was “inactive” each time. In addition, the half-inhibitory concentration (IC50) in experiment [2] amounted to 5.2 µM; in experiment [4] it was 3.9 µM; in experiment [5] it was 21 µM; in experiment [7], 4.3 µM.

With `O=C(CCN1CCOCC1)Nc1ccc2c(c1)C(=O)c1cc(NC(=O)CCN3CCOCC3)ccc1-2`, the inhibition entry in experiment [1], in experiment [3] and in experiment [6] was “inactive” in each case. The concentration for half-maximal inhibition (IC50) in experiment [2] is above 25 µM; in experiment [4], above 25 µM; in experiment [5] it was above 50 µM; in experiment [7] it was above 25 µM.

Take `CCN(CC)CCC(=O)Nc1ccc2c(c1)C(=O)c1cc(NC(=O)CCN(CC)CC)ccc1C2=O`: the midpoint of inhibition in experiment [7], the IC50, lay at 2.15 µM.

Turning to `CN(C)CCC(=O)Nc1ccc2c(c1)C(=O)c1cc(NC(=O)CCN(C)C)ccc1-2`, the inhibition result in experiment [1], in experiment [3] and in experiment [6] was “inactive” each time. Also, the half-inhibitory concentration (IC50) was found to be 8.5 µM in experiment [2], 8.2 µM in experiment [4], 16.2 µM in experiment [5] and 12 µM in experiment [7].

Consider `CCC1CCCC[N+]1(C)CCC(=O)Nc1ccc2c(c1)C(=O)c1cc(NC(=O)CC[N+]3(C)CCCCC3CC)ccc1-2` (configuration not stated), for which, in experiment [8], the inhibition entry is “Weak inhibition”. Moreover, the inhibition entry in experiment [1] and in experiment [6] was “inactive” in each case. In addition, the IC50 in experiment [2] is 2.35 µM; in experiment [4] it was 2.6 µM; in experiment [5], above 20 µM; in experiment [7], 2.9 µM.

On to `O=C(CCN1CCN(c2ncccn2)CC1)Nc1ccc2c(c1)C(=O)c1cc(NC(=O)CCN3CCN(c4ncccn4)CC3)ccc1-2`, for which the inhibition result in experiment [1], in experiment [3] and in experiment [6] was “inactive” in each case. The IC50 in experiment [2] was above 25 µM; in experiment [4], above 25 µM; in experiment [5], above 50 µM; in experiment [7] it was above 25 µM.

`O=C(CCN1CCN(c2ccccc2)CC1)Nc1ccc2c(c1)C(=O)c1cc(NC(=O)CCN3CCN(c4ccccc4)CC3)ccc1-2`: the inhibition entry in experiment [1], in experiment [3] and in experiment [6] was “inactive” in each case. Besides, the IC50 in experiment [2] is above 25 µM; in experiment [4], above 25 µM; in experiment [5] it was above 50 µM; in experiment [7] it was above 25 µM.

For `CCN1CCN(CCC(=O)Nc2ccc3c(c2)C(=O)c2cc(NC(=O)CCN4CCN(CC)CC4)ccc2-3)CC1`, the inhibition result in experiment [1], in experiment [3] and in experiment [6] was “inactive” throughout. For the same molecule, the IC50 was above 25 µM in experiment [2], above 25 µM in experiment [4], 17 µM in experiment [5] and above 25 µM in experiment [7].

On to `CC1CCCCN1CCC(=O)Nc1ccc2c(c1)C(=O)c1cc(NC(=O)CCN3CCCCC3C)ccc1-2` (configuration not stated), for which the inhibition result in experiment [1], in experiment [3] and in experiment [6] was “inactive” each time. In addition, the IC50 stood at 1.8 µM in experiment [2], 12 µM in experiment [4], 12 µM in experiment [5] and 10.5 µM in experiment [7].

With `CC1CCN(CCC(=O)Nc2ccc3c(c2)C(=O)c2cc(NC(=O)CCN4CCC(C)CC4)ccc2-3)CC1`, the inhibition entry in experiment [1], in experiment [3] and in experiment [6] was “inactive” throughout. For the same molecule, the IC50 is above 25 µM in experiment [2], 7.6 µM in experiment [4], above 20 µM in experiment [5] and 2.2 µM in experiment [7].

Take `CCN(CC)CCC(=O)Nc1ccc2c(c1)C(=O)c1cc(NC(=O)CCN(CC)CC)ccc1-2`: the inhibition result in experiment [1], in experiment [3] and in experiment [6] was “inactive” throughout. Besides, the concentration for half-maximal inhibition (IC50) was determined as 8 µM in experiment [2], 9.65 µM in experiment [4], 15.5 µM in experiment [5] and 14 µM in experiment [7].

On to `O=C(CCN1CCN(c2ccccn2)CC1)Nc1ccc2c(c1)C(=O)c1cc(NC(=O)CCN3CCN(c4ccccn4)CC3)ccc1-2`, for which the inhibition result in experiment [1], in experiment [3] and in experiment [6] was “inactive” throughout. For the same molecule, the IC50 in experiment [2] was above 25 µM; in experiment [4], above 25 µM; in experiment [5], above 50 µM; in experiment [7], above 25 µM.

Take `CC1CC[N+](C)(CCC(=O)Nc2ccc3c(c2)C(=O)c2cc(NC(=O)CC[N+]4(C)CCC(C)CC4)ccc2-3)CC1` (configuration not stated): the inhibition entry in experiment [8] is “Weak inhibition”. For the same molecule, the inhibition result in experiment [1] and in experiment [6] was “inactive” in each case. Also, the IC50 in experiment [2] is above 25 µM; in experiment [4] it was 3.75 µM; in experiment [5] it was above 20 µM; in experiment [7], 2.5 µM.

Turning to `O=C(CCN1CCN(Cc2ccccc2)CC1)Nc1ccc2c(c1)C(=O)c1cc(NC(=O)CCN3CCN(Cc4ccccc4)CC3)ccc1-2`, the inhibition entry in experiment [1], in experiment [3] and in experiment [6] was “inactive” throughout. Further, the half-maximal inhibitory concentration (IC50) in experiment [2] is above 25 µM; in experiment [4] it was above 25 µM; in experiment [5], above 50 µM; in experiment [7], above 25 µM.

Regarding `CC[N+](C)(CC)CCC(=O)Nc1ccc2c(c1)C(=O)c1cc(NC(=O)CC[N+](C)(CC)CC)ccc1-2`, the inhibition entry in experiment [1], in experiment [3] and in experiment [6] was “inactive” each time. The IC50 was found to be 2.45 µM in experiment [2], 2.4 µM in experiment [4], 25.4 µM in experiment [5] and 3.7 µM in experiment [7].

For `C[N+]1(CCC(=O)Nc2ccc3c(c2)C(=O)c2cc(NC(=O)CC[N+]4(C)CCOCC4)ccc2-3)CCOCC1`, the inhibition entry in experiment [1], in experiment [3] and in experiment [6] was “inactive” throughout. In addition, the half-maximal inhibitory concentration (IC50) in experiment [2] stood at 2.15 µM; in experiment [4] it was 2.45 µM; in experiment [5] it was 27.3 µM; in experiment [7], 2.55 µM.

For the molecule `O=C(CCN1CCCCC1CCO)Nc1ccc2c(c1)C(=O)c1cc(NC(=O)CCN3CCCCC3CCO)ccc1-2` (configuration not stated), the inhibition entry in experiment [1], in experiment [3] and in experiment [6] was “inactive” throughout. The half-inhibitory concentration (IC50) is 14.5 µM in experiment [2], 20 µM in experiment [4], 16.5 µM in experiment [5] and above 25 µM in experiment [7].

Take `O=C(CCN1CCCCC1CO)Nc1ccc2c(c1)C(=O)c1cc(NC(=O)CCN3CCCCC3CO)ccc1-2` (configuration not stated): the inhibition result in experiment [1], in experiment [3] and in experiment [6] was “inactive” throughout. The IC50 in experiment [2] came to 14 µM; in experiment [4], 15 µM; in experiment [5] it was 8 µM; in experiment [7], 13 µM.

In the case of `C[N+]1(CCC(=O)Nc2ccc3c(c2)C(=O)c2cc(NC(=O)CC[N+]4(C)CCCCC4CO)ccc2-3)CCCCC1CO` (configuration not stated), the inhibition result in experiment [1], in experiment [3] and in experiment [6] was “inactive” in each case. Further, the IC50 in experiment [2] was 4.2 µM; in experiment [4], 4.3 µM; in experiment [5], 33 µM; in experiment [7], 3.75 µM.

As to `CCC1CCCCN1CCC(=O)Nc1ccc2c(c1)C(=O)c1cc(NC(=O)CCN3CCCCC3CC)ccc1-2` (configuration not stated), the inhibition entry in experiment [1], in experiment [3] and in experiment [6] was “inactive” throughout. For the same molecule, the IC50 in experiment [2] amounted to 2.15 µM; in experiment [4] it was 3.15 µM; in experiment [5], 14 µM; in experiment [7], 2.2 µM.

Take `C[N+](C)(C)CCC(=O)Nc1ccc2c(c1)C(=O)c1cc(NC(=O)CC[N+](C)(C)C)ccc1-2`: the inhibition result in experiment [1], in experiment [3] and in experiment [6] was “inactive” in each case. Besides, the IC50 came out at 1.95 µM in experiment [2], 1.95 µM in experiment [4], 18.5 µM in experiment [5] and 2.25 µM in experiment [7].

Consider `CC1CCCC[N+]1(C)CCC(=O)Nc1ccc2c(c1)C(=O)c1cc(NC(=O)CC[N+]3(C)CCCCC3C)ccc1-2` (configuration not stated), for which the inhibition entry in experiment [8] is “Weak inhibition”. For the same molecule, the inhibition entry in experiment [1] and in experiment [6] was “inactive” each time. Besides, the IC50 in experiment [2] is 2.6 µM; in experiment [4], 3.95 µM; in experiment [5] it was above 20 µM; in experiment [7], 4.85 µM.

(Values after ChEMBL document CHEMBL1132274, “2,7-Disubstituted amidofluorenone derivatives as inhibitors of human telomerase” (J Med Chem, 1999).)
